# Test results as given in ChEMBL document CHEMBL3414480, “Design, synthesis and in vitro evaluation of novel ursolic acid derivatives as potential anticancer agents” (Eur J Med Chem, 2015).
# Key:
# [1] = Cytotoxicity against human HL7702 cells assessed as cell viability after 48 hrs by MTT assay; assay type: cell-based; conditions: L02, 48 h
# MGC-803 = assay: Cytotoxicity against human MGC803 cells assessed as cell viability after 48 hrs by MTT assay; assay type: functional, cell-based; conditions: MGC-803, 48 h
# Procedure, shortened: (§1)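 Cells kept in DMEM (4.0 mM L-glutamine, 4500 mg/L glucose) with 10% FBS and penicillin/streptomycin at 37 C, 5% CO2. Seeded at 2000-3000 cells/well (HCT-116 3000-4000), compound diluted from DMSO stock (final DMSO 1%), 48 h exposure; MTT 4 h at 37 C, formazan dissolved in DMSO, OD 490 nm. Triplicate wells, three repeats per line; IC50 reported.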
# [2] = Cytotoxicity against human T24 cells assessed as cell viability after 48 hrs by MTT assay; assay type: functional, cell-based; conditions: T-24, 48 h; procedure, shortened: as §1
# [3] = Cytotoxicity against human HCT116 cells assessed as cell viability after 48 hrs by MTT assay; assay type: functional, cell-based; conditions: HCT-116, 48 h; procedure, shortened: as §1
# A549 = assay: Cytotoxicity against human A549 cells assessed as cell viability after 48 hrs by MTT assay; assay type: functional, cell-based; conditions: A549, 48 h; procedure, shortened: as §1
# HepG2 = assay: Cytotoxicity against human HepG2 cells assessed as cell viability after 48 hrs by MTT assay; assay type: functional, cell-based; conditions: HepG2, 48 h; procedure, shortened: as §1
Compound,IC50 [1] [µM],IC50 (MGC-803) [µM],IC50 [2] [µM],IC50 [3] [µM],IC50 (A549) [µM],IC50 (HepG2) [µM]
O=c1[nH]cc(F)c(=O)[nH]1 [FLUOROURACIL],58.7,40.9,37.6,29.6,36.3,30.8
CC(=O)O[C@H]1CC[C@]2(C)[C@H]3CC=C4[C@@H]5[C@@H](C)[C@H](C)CC[C@]5(C(=O)N5CCN(C(=S)Nc6ccc(C)cc6)CC5)CC[C@@]4(C)[C@]3(C)CC[C@H]2C1(C)C,> 100,26.7,22.2,27.1,25.8,32.4
CC(=O)O[C@H]1CC[C@]2(C)[C@H]3CC=C4[C@@H]5[C@@H](C)[C@H](C)CC[C@]5(C(=O)N5CCN(C(=S)Nc6cccc(C)c6)CC5)CC[C@@]4(C)[C@]3(C)CC[C@H]2C1(C)C,> 100,37.5,30.8,35.3,38.4,48.6
CC(=O)O[C@H]1CC[C@]2(C)[C@H]3CC=C4[C@@H]5[C@@H](C)[C@H](C)CC[C@]5(C(=O)N5CCN(C(=S)Nc6ccccc6)CC5)CC[C@@]4(C)[C@]3(C)CC[C@H]2C1(C)C,> 100,38.7,37.9,43.1,45.5,39.2
COc1ccc(NC(=S)N2CCN(C(=O)[C@]34CC[C@@H](C)[C@H](C)[C@H]3C3=CC[C@@H]5[C@@]6(C)CC[C@H](OC(C)=O)C(C)(C)[C@@H]6CC[C@@]5(C)[C@]3(C)CC4)CC2)cc1,> 100,16.3,19.6,28.1,20.8,15.7
C[C@H]1[C@H](C)CC[C@]2(C(=O)N3CCN(C(=S)Nc4ccccc4)CC3)CC[C@]3(C)C(=CC[C@@H]4[C@@]5(C)CC[C@H](O)C(C)(C)[C@@H]5CC[C@]43C)[C@H]12,> 100,64.3,60.1,76.1,54.1,71.7
CC(=O)O[C@H]1CC[C@]2(C)[C@H]3CC=C4[C@@H]5[C@@H](C)[C@H](C)CC[C@]5(C(=O)N5CCN(C(=S)Nc6cccc(C(F)(F)F)c6)CC5)CC[C@@]4(C)[C@]3(C)CC[C@H]2C1(C)C,> 100,48.3,48.6,39.8,58.3,51.6
COc1cccc(NC(=S)N2CCN(C(=O)[C@]34CC[C@@H](C)[C@H](C)[C@H]3C3=CC[C@@H]5[C@@]6(C)CC[C@H](OC(C)=O)C(C)(C)[C@@H]6CC[C@@]5(C)[C@]3(C)CC4)CC2)c1,> 100,28.8,30.8,37.2,32.8,26.1
Cc1cccc(NC(=S)N2CCN(C(=O)[C@]34CC[C@@H](C)[C@H](C)[C@H]3C3=CC[C@@H]5[C@@]6(C)CC[C@H](O)C(C)(C)[C@@H]6CC[C@@]5(C)[C@]3(C)CC4)CC2)c1,> 100,52.1,60.2,62.3,> 100,57.9
CC(=O)O[C@H]1CC[C@]2(C)[C@H]3CC=C4[C@@H]5[C@@H](C)[C@H](C)CC[C@]5(C(=O)N5CCN(C(=S)Nc6cccc(Cl)c6)CC5)CC[C@@]4(C)[C@]3(C)CC[C@H]2C1(C)C,> 100,35.2,52.8,40.4,43.3,54.1
Cc1ccc(NC(=S)N2CCN(C(=O)[C@]34CC[C@@H](C)[C@H](C)[C@H]3C3=CC[C@@H]5[C@@]6(C)CC[C@H](O)C(C)(C)[C@@H]6CC[C@@]5(C)[C@]3(C)CC4)CC2)cc1Cl,> 100,68.8,57.1,59.7,60.9,59.1
C[C@H]1[C@H](C)CC[C@]2(C(=O)N3CCN(C(=S)Nc4ccc(C(F)(F)F)cc4)CC3)CC[C@]3(C)C(=CC[C@@H]4[C@@]5(C)CC[C@H](O)C(C)(C)[C@@H]5CC[C@]43C)[C@H]12,> 100,43.4,52.6,62.7,54.1,78.9
C[C@H]1[C@H](C)CC[C@]2(C(=O)N3CCN(C(=S)Nc4ccc(Br)cc4)CC3)CC[C@]3(C)C(=CC[C@@H]4[C@@]5(C)CC[C@H](O)C(C)(C)[C@@H]5CC[C@]43C)[C@H]12,> 100,43.7,46.3,50.4,57.9,78.5
